According to ChEMBL document CHEMBL4229550, “An antimycobacterial pleuromutilin analogue effective against dormant bacilli” (Bioorg Med Chem, 2018):
Values after ≈ are worked out from the molar mass of the structure shown. Active and inactive are the calls of the source. No cut-off for these calls is given here.

What was measured:
Staphylococcus aureus [1] = test: Antibacterial activity against Staphylococcus aureus incubated for 24 hrs under aerobic condition by MABA; assay type: functional; conditions: read-out: MIC100
Summary of the method: (§1)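 Resazurin was then added from a 0.08% stock for 1 h. MIC100 was the lowest concentration where the dye stayed blue (pink means growth). Absorbance was also read at 570 and 600 nm.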

[2] = system: Mycolicibacterium smegmatis; test: Antibacterial activity against Mycobacterium smegmatis; assay type: functional
[3] = system: Mycobacterium tuberculosis; test: Antibacterial activity against replicating Mycobacterium tuberculosis H37Rv incubated for 15 days under aerobic condition by MABA; assay type: functional; conditions: 360 h, read-out: MIC100
Summary of the method: (§2)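 Mtb H37Rv grown in 7H9/OADC at 37 °C with shaking to OD600 0.5. The 0.5-OD culture is exposed aerobically to serial dilutions for 15 days at 37 °C. Resazurin (0.02% stock) is then added for 4 h at 37 °C with shaking.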

[4] = Selectivity index, ratio of IC50 for African green monkey Vero cells to MIC100 for replicating Mycobacterium tuberculosis H37Rv by MABA; assay type: toxicity; conditions: read-out: Selectivity Index
Summary of the method: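 Vero cells are cultured in EMEM with 10% FBS and exposed for 72 h to 0.78–200 µg/mL. Medium is switched to phenol-red-free EMEM, MTT is added, and formazan is read at 570 nm to give IC50. The selectivity index is Vero IC50 divided by the MABA MIC.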

Escherichia coli [5] = test: Inhibition of protein translation/transcription in Escherichia coli S30 cell extract at 0.1 ug/ml using circular DNA with pBESTluc after 60 mins by luciferase reporter gene assay; assay type: functional
Summary of the method: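 Coupled transcription/translation used E. coli S30 extract, amino acid mix and premix, with the pBESTluc template carrying firefly luciferase under the tac promoter. Compounds were added in DMSO and reactions were started with DNA. Incubation was 60 min at 37 °C, stopped on ice, and luciferase was read after adding assay substrate.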

[6] = Half life in Sprague-Dawley rat liver microsomes at 500 ng/ml preincubated for 5 mins followed by NADPH addition by C-MS/MS analysis; assay type: ADME, microsome
[7] = system: Mycobacterium tuberculosis; test: Bactericidal activity against replicating Mycobacterium tuberculosis H37Rv incubated for 15 days under aerobic condition by MABA; assay type: functional; conditions: 360 h; summary of the method: as §2
[8] = system: Mycolicibacterium smegmatis; test: Antibacterial activity against Mycobacterium smegmatis ATCC 607 incubated for 48 hrs under aerobic condition by MABA; assay type: functional; conditions: ATCC 607, 48 h, read-out: MIC100
Summary of the method: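 Mid-log culture at OD 0.5 was incubated with serial dilutions aerobically at 37 °C for 48 h. Resazurin was then added from a 0.08% stock for 1 h. MIC100 was the lowest concentration that stayed blue; absorbance was also read at 570/600 nm.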

[9] = system: Mycolicibacterium smegmatis; test: Bactericidal activity against Mycobacterium smegmatis ATCC 607 incubated for 48 hrs under aerobic condition by MABA; assay type: functional; conditions: ATCC 607, 48 h
Staphylococcus aureus [10] = test: Bactericidal activity against Staphylococcus aureus incubated for 24 hrs under aerobic condition by MABA; assay type: functional
Staphylococcus aureus [11] = test: Antibacterial activity against Staphylococcus aureus ATCC 25923 incubated for 24 hrs under aerobic condition by MABA; assay type: functional; conditions: ATCC 25923, 24 h, read-out: MIC100
Summary of the method: (§3)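 Mid-log cultures at OD 0.5 were exposed to serial dilutions under aerobic conditions at 37 °C for 24 h. Resazurin was then added from a 0.08% stock for 1 h. MIC100 was the lowest concentration where the dye stayed blue (pink means growth). Absorbance was also read at 570 and 600 nm.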

Staphylococcus aureus [12] = test: Bactericidal activity against Staphylococcus aureus ATCC 25923 incubated for 24 hrs under aerobic condition by MABA; assay type: functional; conditions: ATCC 25923, 24 h
Staphylococcus aureus [13] = test: Antibacterial activity against Staphylococcus aureus BAA 2094 incubated for 24 hrs under aerobic condition by MABA; assay type: functional; conditions: BAA 2094, 24 h, read-out: MIC100; summary of the method: as §1
Staphylococcus aureus [14] = test: Bactericidal activity against Staphylococcus aureus BAA 2094 incubated for 24 hrs under aerobic condition by MABA; assay type: functional; conditions: BAA 2094, 24 h
Staphylococcus aureus [15] = test: Antibacterial activity against Staphylococcus aureus BAA 1683 incubated for 24 hrs under aerobic condition by MABA; assay type: functional; conditions: BAA 1683, 24 h, read-out: MIC100; summary of the method: as §3
Staphylococcus aureus [16] = test: Bactericidal activity against Staphylococcus aureus BAA 1683 incubated for 24 hrs under aerobic condition by MABA; assay type: functional; conditions: BAA 1683, 24 h
Staphylococcus aureus [17] = test: Antibacterial activity against Staphylococcus aureus BAA 44 incubated for 24 hrs under aerobic condition by MABA; assay type: functional; conditions: BAA 44, 24 h, read-out: MIC100; summary of the method: as §3
Staphylococcus aureus [18] = test: Bactericidal activity against Staphylococcus aureus BAA 44 incubated for 24 hrs under aerobic condition by MABA; assay type: functional; conditions: BAA 44, 24 h
Enterococcus faecalis [19] = test: Antibacterial activity against Enterococcus faecalis ATCC 349 incubated for 24 hrs under aerobic condition by MABA; assay type: functional; conditions: ATCC 349, 24 h, read-out: MIC100; summary of the method: as §3
Enterococcus faecalis [20] = test: Bactericidal activity against Enterococcus faecalis ATCC 349 incubated for 24 hrs under aerobic condition by MABA; assay type: functional; conditions: ATCC 349, 24 h
Enterococcus faecalis [21] = test: Antibacterial activity against Enterococcus faecalis ATCC 19433 incubated for 24 hrs under aerobic condition by MABA; assay type: functional; conditions: ATCC 19433, 24 h, read-out: MIC100; summary of the method: as §3
Enterococcus faecalis [22] = test: Bactericidal activity against Enterococcus faecalis ATCC 19433 incubated for 24 hrs under aerobic condition by MABA; assay type: functional; conditions: ATCC 19433, 24 h
Clostridioides difficile = test: Bactericidal activity against Clostridium difficile ATCC 700057 incubated for 24 hrs […] by MABA; assay type: functional; conditions: ATCC 700057, 24 h
Streptococcus pneumoniae [23] = test: Antibacterial activity against Streptococcus pneumoniae ATCC 6301 incubated for 24 hrs under aerobic condition by MABA; assay type: functional; conditions: ATCC 6301, 24 h, read-out: MIC100; summary of the method: as §3
Streptococcus pneumoniae [24] = test: Bactericidal activity against Streptococcus pneumoniae ATCC 6301 incubated for 24 hrs under aerobic condition by MABA; assay type: functional; conditions: ATCC 6301, 24 h
Klebsiella pneumoniae [25] = test: Antibacterial activity against Klebsiella pneumoniae ATCC 12019 incubated for 24 hrs under aerobic condition by MABA; assay type: functional; conditions: ATCC 12019, 24 h, read-out: MIC100; summary of the method: as §3
Klebsiella pneumoniae [26] = test: Bactericidal activity against Klebsiella pneumoniae ATCC 12019 incubated for 24 hrs under aerobic condition by MABA; assay type: functional; conditions: ATCC 12019, 24 h
Acinetobacter baumannii [27] = test: Antibacterial activity against Acinetobacter baumannii ATCC 19606 incubated for 24 hrs under aerobic condition by MABA; assay type: functional; conditions: ATCC 19606 = CIP 70.34 = JCM 6841, 24 h, read-out: MIC100; summary of the method: as §3
Acinetobacter baumannii [28] = test: Bactericidal activity against Acinetobacter baumannii ATCC 19606 incubated for 24 hrs under aerobic condition by MABA; assay type: functional; conditions: ATCC 19606 = CIP 70.34 = JCM 6841, 24 h
Escherichia coli [29] = test: Antibacterial activity against Escherichia coli ATCC 10798 incubated for 24 hrs under aerobic condition by MABA; assay type: functional; conditions: ATCC 10798, 24 h, read-out: MIC100; summary of the method: as §3
Escherichia coli [30] = test: Bactericidal activity against Escherichia coli ATCC 10798 incubated for 24 hrs under aerobic condition by MABA; assay type: functional; conditions: ATCC 10798, 24 h
Streptococcus salivarius [31] = test: Antibacterial activity against Streptococcus salivarius […] incubated for 24 hrs under aerobic condition by MABA; assay type: functional; conditions: read-out: MIC100; summary of the method: as §1
Streptococcus salivarius [32] = test: Bactericidal activity against Streptococcus salivarius ATCC 6301 incubated for 24 hrs under aerobic condition by MABA; assay type: functional; conditions: ATCC 6301, 24 h
Bacillus subtilis [33] = test: Antibacterial activity against Bacillus subtilis ATCC 6051 incubated for 24 hrs under aerobic condition by MABA; assay type: functional; conditions: ATCC 6051, 24 h, read-out: MIC100; summary of the method: as §3
Bacillus subtilis [34] = test: Bactericidal activity against Bacillus subtilis ATCC 6051 incubated for 24 hrs under aerobic condition by MABA; assay type: functional; conditions: ATCC 6051, 24 h

## C=C[C@]1(C)C[C@@H](OC(=O)CSC(C)(C)CNC(=O)[C@H](N)C(C)C)[C@]2(C)[C@H](C)CC[C@]3(CCC(=O)[C@H]32)[C@@H](C)[C@@H]1O [VALNEMULIN]
Staphylococcus aureus [1]
  MIC: 0.4 µg/mL (≈ 0.708 µM)
[2]
  MIC: 8 to 16 µg/mL (≈ 14.2 to 28.3 µM)
[3]
  MIC: 3.13 µg/mL (≈ 5.54 µM)
[4]
  selectivity ratio: 4.79
Escherichia coli [5]
  inhibition: Active
[6]
  t1/2: 10 min
[7]
  MBC: 6.25 µg/mL (≈ 11.1 µM)
[8]
  MIC: 12.5 µg/mL (≈ 22.1 µM)
[9]
  MBC: 25 µg/mL (≈ 44.3 µM)
Staphylococcus aureus [10]
  MBC: 0.8 µg/mL (≈ 1.42 µM)
Staphylococcus aureus [11]
  MIC: > 25 µg/mL
Staphylococcus aureus [12]
  MBC: > 25 µg/mL
Staphylococcus aureus [13]
  MIC: > 25 µg/mL
Staphylococcus aureus [14]
  MBC: > 25 µg/mL
Staphylococcus aureus [15]
  MIC: > 25 µg/mL
Staphylococcus aureus [16]
  MBC: > 25 µg/mL
Staphylococcus aureus [17]
  MIC: > 25 µg/mL
Staphylococcus aureus [18]
  MBC: > 25 µg/mL
Enterococcus faecalis [19]
  MIC: > 25 µg/mL
Enterococcus faecalis [20]
  MBC: > 25 µg/mL
Enterococcus faecalis [21]
  MIC: 6.25 µg/mL (≈ 11.1 µM)
Enterococcus faecalis [22]
  MBC: 12.5 µg/mL (≈ 22.1 µM)
Clostridioides difficile
  MBC: 1.56 µg/mL (≈ 2.76 µM)
Streptococcus pneumoniae [23]
  MIC: 12.5 µg/mL (≈ 22.1 µM)
Streptococcus pneumoniae [24]
  MBC: > 25 µg/mL
Klebsiella pneumoniae [25]
  MIC: 12.5 µg/mL (≈ 22.1 µM)
Klebsiella pneumoniae [26]
  MBC: 25 µg/mL (≈ 44.3 µM)
Acinetobacter baumannii [27]
  MIC: 4.69 µg/mL (≈ 8.3 µM)
Acinetobacter baumannii [28]
  MBC: 6.25 µg/mL (≈ 11.1 µM)
Escherichia coli [29]
  MIC: 12.5 µg/mL (≈ 22.1 µM)
Escherichia coli [30]
  MBC: > 25 µg/mL
Streptococcus salivarius [31]
  MIC: 0.4 µg/mL (≈ 0.708 µM)
Streptococcus salivarius [32]
  MBC: > 25 µg/mL
Bacillus subtilis [33]
  MIC: 12.5 µg/mL (≈ 22.1 µM)
Bacillus subtilis [34]
  MBC: 25 µg/mL (≈ 44.3 µM)
